The values below come from ChEMBL document CHEMBL1143704, “Cyathusals A, B, and C, antioxidants from the fermented mushroom Cyathus stercoreus” (J Nat Prod, 2007).

A short description of test [1]: Antioxidant activity assessed as ABTS radical scavenging activity after 7 mins.
Test [2] has as its system Radical scavenging activity. The test is described as follows: Antioxidant activity assessed as DPPH radical scavenging activity after 30 mins. The format is functional. The method in brief:
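10 µL DMSO sample dilutions (DMSO alone as control) added to 190 µL of 1.5 × 10^-4 M ethanolic DPPH radical. Incubated 30 min at 25 °C, then A517 read at steady state. % scavenged = (1 − Atest/Acontrol) × 100. EC50 is the concentration scavenging 50% of the DPPH radical.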

Turning to `C/C=C/c1cc2c(c(=O)o1)-c1c(O)c(O)c(OC)c(C=O)c1C(OC(C)C)O2` (configuration not stated) [CYATHUSAL C], the EC50 in test [1] amounted to 9.1 µM; in test [2] it was 26.6 µM.

For the compound `C/C=C/c1cc2c(c(=O)o1)-c1c(O)c(O)c(OC)c(C=O)c1C(OC)O2` (configuration not stated) [PULVINATAL], the results for the EC50 in test [1] and in test [2] were 8.36 µM and 28.6 µM, respectively.

For `COc1ccc(O)c(C(C)(C)C)c1.COc1ccc(O)cc1C(C)(C)C` [BUTYLATED HYDROXYANISOLE], the EC50 in test [1] turned out to be 11.7 µM; in test [2], 97.1 µM.

On to `Cc1c(C)c2c(c(C)c1O)CCC(C)(C(=O)O)O2` (configuration not stated) [TROLOX], for which the results for the EC50 in test [1] and in test [2] were 14.5 µM and 37.6 µM, respectively.

As to `C/C=C/c1cc2c(c(=O)o1)-c1c(O)c(O)c(OC)c(C=O)c1C(O)O2` (configuration not stated) [CYATHUSAL B], the results for the concentration for a half-maximal effect (EC50) in test [1] and in test [2] were 11.1 µM and 46 µM, respectively.

For the compound `C/C=C/c1cc2c(c(=O)o1)-c1c(O)c(O)c(OC)c(C=O)c1CO2` [CYATHUSAL A], the half-maximal effective concentration (EC50) in test [1] worked out at 7.86 µM; in test [2], 41.6 µM.
